One may read the EC50 as the concentration giving half of the maximal effect. The term IC50 denotes the point on the concentration scale where inhibition reaches its midpoint. Higher therefore signals lower potency. As a reminder, the Cmax is the highest concentration seen after dosing. The term Tmax denotes the time from dosing to the highest level.

Bounds are passed on as bounds.

Series [1] concerns the target T1, C-C chemokine receptor type 5 (Homo sapiens, UniProt P51681). Kind of series: Agonist activity at CCR5 (unknown origin). In a few lines: (§1)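 β-arrestin assays run in both agonist and antagonist modes across a panel of 18 CXC and CC chemokine receptors.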
Series [2] has as its target C-X-C chemokine receptor type 4 (Homo sapiens, UniProt P61073). Briefly: Antagonist activity at CXCR4 (unknown origin). The procedure, abridged: as §1
Series [3] can be described thus: Cmax in dog at 1.29 mg/kg, po measured up to 4 hrs post dose. The format is ADME, organism-based, Canis lupus familiaris. Set-up: dose 1.29 mg/kg, route oral. To be noted: in vivo.
A further series has as its system Rattus norvegicus. Briefly: Dose normalized AUC (0 to infinity) in Wistar rat at 2.41 mg/kg, po measured up to 4 hrs post dose. Type of series: ADME, organism-based. To be noted: in vivo.
In series [4] the target is T1, C-C chemokine receptor type 5. Kind of series: Antagonist activity at CCR5 (unknown origin). In a few lines:
as §1

Series [5] addresses C-C chemokine receptor type 2 (Homo sapiens, UniProt P41597). Briefly: Agonist activity at CCR2 (unknown origin). The procedure, abridged: as §1
Series [6] concerns the target C-C chemokine receptor type 8 (Homo sapiens, UniProt P51685). Kind of series: Agonist activity at CCR8 (unknown origin). The procedure, abridged: as §1
Series [7] in a line: Tmax in dog at 1.29 mg/kg, po measured up to 4 hrs post dose. Type of series: ADME, organism-based, Canis lupus familiaris. To be noted: in vivo.
The next series deals with Chemerin-like receptor 1 (Homo sapiens, UniProt Q99788). Kind of series: Agonist activity at CMKLR1 (unknown origin). The procedure, abridged: as §1
Series [8] is described as follows: Intrinsic clearance in dog hepatocytes. The format is ADME, cell-based, Canis lupus familiaris, Hepatocyte.

T1 sequence (P51681 whole entry): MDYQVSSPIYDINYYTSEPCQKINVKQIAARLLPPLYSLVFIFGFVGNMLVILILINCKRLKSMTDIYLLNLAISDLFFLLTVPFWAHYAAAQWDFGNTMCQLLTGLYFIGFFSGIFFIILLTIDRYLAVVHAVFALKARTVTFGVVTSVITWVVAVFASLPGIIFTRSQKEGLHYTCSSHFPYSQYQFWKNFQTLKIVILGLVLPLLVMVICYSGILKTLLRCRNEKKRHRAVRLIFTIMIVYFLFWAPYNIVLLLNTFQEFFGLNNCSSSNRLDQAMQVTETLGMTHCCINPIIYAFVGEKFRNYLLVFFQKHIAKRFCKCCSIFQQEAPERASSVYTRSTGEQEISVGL
Sequence of Chemerin-like receptor 1 (Q99788 whole entry): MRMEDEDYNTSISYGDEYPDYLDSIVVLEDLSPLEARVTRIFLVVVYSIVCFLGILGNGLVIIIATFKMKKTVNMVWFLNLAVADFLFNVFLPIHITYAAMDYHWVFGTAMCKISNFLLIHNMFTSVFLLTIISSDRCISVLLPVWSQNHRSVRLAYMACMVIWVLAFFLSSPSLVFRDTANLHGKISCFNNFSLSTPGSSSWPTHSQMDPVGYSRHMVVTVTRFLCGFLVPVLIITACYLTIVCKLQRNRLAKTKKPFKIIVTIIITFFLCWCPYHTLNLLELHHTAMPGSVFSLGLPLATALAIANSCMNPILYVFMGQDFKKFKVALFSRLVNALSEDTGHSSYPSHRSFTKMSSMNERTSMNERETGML
Sequence of C-X-C chemokine receptor type 4 (P61073 whole entry): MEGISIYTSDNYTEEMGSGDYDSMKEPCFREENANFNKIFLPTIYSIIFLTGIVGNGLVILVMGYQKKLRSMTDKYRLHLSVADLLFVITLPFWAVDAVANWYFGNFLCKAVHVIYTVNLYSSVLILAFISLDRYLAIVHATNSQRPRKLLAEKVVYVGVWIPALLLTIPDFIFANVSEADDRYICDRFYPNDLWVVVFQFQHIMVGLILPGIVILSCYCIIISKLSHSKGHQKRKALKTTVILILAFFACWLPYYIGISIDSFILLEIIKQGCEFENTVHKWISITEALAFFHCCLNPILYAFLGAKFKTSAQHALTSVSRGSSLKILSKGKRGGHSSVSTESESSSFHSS
Sequence of C-C chemokine receptor type 2 (P41597 whole entry): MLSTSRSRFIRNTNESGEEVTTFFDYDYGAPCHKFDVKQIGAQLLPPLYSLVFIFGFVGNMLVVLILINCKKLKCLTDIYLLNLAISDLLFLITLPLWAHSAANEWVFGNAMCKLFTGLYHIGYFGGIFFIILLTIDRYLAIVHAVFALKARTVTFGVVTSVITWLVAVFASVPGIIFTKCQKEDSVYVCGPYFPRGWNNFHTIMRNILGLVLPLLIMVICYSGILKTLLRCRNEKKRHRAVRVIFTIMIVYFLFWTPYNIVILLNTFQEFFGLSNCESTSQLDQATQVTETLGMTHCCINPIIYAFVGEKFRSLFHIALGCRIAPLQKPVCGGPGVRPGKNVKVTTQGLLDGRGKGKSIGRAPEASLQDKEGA
Sequence of C-C chemokine receptor type 8 (P51685 whole entry): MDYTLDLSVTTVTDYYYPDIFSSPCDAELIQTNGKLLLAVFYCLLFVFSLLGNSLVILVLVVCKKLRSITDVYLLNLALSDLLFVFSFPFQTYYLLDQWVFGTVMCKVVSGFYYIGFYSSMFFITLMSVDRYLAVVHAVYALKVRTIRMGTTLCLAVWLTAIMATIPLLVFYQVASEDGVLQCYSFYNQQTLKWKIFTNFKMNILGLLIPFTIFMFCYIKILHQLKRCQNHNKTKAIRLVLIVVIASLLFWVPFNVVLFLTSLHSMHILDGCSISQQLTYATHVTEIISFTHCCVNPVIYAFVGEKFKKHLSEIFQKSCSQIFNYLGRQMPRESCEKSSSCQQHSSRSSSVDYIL

Regarding `CC1=CCC[C@H]1NC(=O)Nc1ccc(Cl)c(S(=O)(=O)[C@@]2(C)CCOC2)c1O`, the EC50 (in series [1]; in series [5]; in series [6]; on Chemerin-like receptor 1) was above 10 µM throughout. Also, the IC50 in [2] and in series [4] was above 10 µM throughout. The compound also registered a Cmax in series [3] of 728 ng/mL. In addition, the AUC/dose in the series with Rattus norvegicus was determined as 860 ng·h/mL/mg/kg. Besides, the Tmax in series [7] is 1.1 h. In [8], the CLH was determined as 1.8 mL/min/g.

Source of the values: ChEMBL document CHEMBL4033786, “Discovery of Novel 1-Cyclopentenyl-3-phenylureas as Selective, Brain Penetrant, and Orally Bioavailable CXCR2 Antagonists” (J Med Chem, 2018).
